# Measured values as given in ChEMBL document CHEMBL4229410, “Facile construction of fused benzimidazole-isoquinolinones that induce cell-cycle arrest and apoptosis in colorectal cancer cells” (Bioorg Med Chem, 2018).
# What was measured:
# [1] = target: Mitogen-activated protein kinase kinase kinase 9 (Homo sapiens, UniProt P80192); assay: Binding affinity to human MLK1 (V88 to W426 residues) expressed in bacterial expression system by KINOMEscan assay
# [2] = target: High affinity nerve growth factor receptor (Homo sapiens, UniProt P04629); assay: Binding affinity to human TRKA (G475 to G790 residues) expressed in mammalian expression system by KINOMEscan assay
# [3] = target: Serine/threonine-protein kinase STK11 (Homo sapiens) (UniProt Q15831); assay: Inhibition of full length human LKB1 (M1 to Q433 residues) expressed in bacterial expression system assessed as residual activity at 5 uM by KINOMEscan assay relative to control
# [4] = target: Macrophage colony-stimulating factor 1 receptor (Homo sapiens, UniProt P07333); assay: Binding affinity to human CSF1R (I564 to S939 residues) expressed in bacterial expression system by KINOMEscan assay
# Sequence of Macrophage colony-stimulating factor 1 receptor (P07333 whole entry, the tested form may be a part): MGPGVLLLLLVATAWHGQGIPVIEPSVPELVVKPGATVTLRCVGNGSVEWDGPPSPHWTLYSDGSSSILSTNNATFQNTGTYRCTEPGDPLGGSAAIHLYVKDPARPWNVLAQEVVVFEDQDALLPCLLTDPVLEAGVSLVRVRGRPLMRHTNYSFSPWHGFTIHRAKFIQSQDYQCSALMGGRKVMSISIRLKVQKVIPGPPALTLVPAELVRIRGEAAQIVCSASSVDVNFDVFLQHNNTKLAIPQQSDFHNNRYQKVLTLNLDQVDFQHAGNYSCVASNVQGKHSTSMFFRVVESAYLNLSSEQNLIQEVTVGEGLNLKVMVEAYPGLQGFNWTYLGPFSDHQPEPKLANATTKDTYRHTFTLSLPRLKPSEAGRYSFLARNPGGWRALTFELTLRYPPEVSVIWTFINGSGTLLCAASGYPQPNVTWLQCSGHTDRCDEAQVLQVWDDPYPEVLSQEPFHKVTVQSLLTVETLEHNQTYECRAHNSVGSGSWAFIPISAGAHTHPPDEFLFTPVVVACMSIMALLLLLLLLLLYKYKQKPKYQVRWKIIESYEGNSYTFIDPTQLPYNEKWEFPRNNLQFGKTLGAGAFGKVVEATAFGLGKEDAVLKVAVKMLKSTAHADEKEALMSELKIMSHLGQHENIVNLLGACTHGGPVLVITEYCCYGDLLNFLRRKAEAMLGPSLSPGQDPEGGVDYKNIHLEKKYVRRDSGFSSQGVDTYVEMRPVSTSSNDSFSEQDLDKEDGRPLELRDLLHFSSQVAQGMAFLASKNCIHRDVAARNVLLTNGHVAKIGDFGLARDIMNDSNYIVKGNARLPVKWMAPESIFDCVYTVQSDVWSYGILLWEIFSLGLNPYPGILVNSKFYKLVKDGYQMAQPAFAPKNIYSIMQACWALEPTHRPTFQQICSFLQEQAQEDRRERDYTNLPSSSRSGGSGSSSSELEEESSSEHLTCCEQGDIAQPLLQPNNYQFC
# HT-29 [5] = assay: Induction of apoptosis in human HT-29 cells assessed as early apoptotic cells at 50 uM after 48 hrs by Annexin-V-FITC/propidium iodide staining based flow cytometry (reference value: 1%); format: functional
# [6] = target: TGF-beta receptor type-1 (Homo sapiens) (UniProt P36897); assay: Inhibition of human TGFBR1 (D179 to M503 residues) expressed in bacterial expression system assessed as residual activity at 5 uM by KINOMEscan assay relative to control
# Sequence of TGF-beta receptor type-1 (Homo sapiens) (P36897 whole entry, the tested form may be a part): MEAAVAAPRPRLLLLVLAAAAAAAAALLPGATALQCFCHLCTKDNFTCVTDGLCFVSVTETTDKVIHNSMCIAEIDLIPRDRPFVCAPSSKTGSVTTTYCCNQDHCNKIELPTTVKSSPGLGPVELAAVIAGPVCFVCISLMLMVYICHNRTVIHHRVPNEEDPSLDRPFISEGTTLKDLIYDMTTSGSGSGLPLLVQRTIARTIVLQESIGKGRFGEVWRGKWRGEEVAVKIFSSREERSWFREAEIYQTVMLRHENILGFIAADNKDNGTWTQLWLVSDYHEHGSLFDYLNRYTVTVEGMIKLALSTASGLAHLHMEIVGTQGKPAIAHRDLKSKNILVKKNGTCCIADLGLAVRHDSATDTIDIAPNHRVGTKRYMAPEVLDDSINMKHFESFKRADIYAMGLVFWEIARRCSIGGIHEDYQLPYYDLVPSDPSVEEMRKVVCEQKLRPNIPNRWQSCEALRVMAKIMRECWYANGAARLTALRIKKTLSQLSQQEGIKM
# [7] = target: Activin receptor type-1B (Homo sapiens) (UniProt P36896); assay: Inhibition of human ACVR1B (S187 to I505 residues) expressed in bacterial expression system assessed as residual activity at 5 uM by KINOMEscan assay relative to control
# Sequence of Activin receptor type-1B (Homo sapiens) (P36896 whole entry, the tested form may be a part): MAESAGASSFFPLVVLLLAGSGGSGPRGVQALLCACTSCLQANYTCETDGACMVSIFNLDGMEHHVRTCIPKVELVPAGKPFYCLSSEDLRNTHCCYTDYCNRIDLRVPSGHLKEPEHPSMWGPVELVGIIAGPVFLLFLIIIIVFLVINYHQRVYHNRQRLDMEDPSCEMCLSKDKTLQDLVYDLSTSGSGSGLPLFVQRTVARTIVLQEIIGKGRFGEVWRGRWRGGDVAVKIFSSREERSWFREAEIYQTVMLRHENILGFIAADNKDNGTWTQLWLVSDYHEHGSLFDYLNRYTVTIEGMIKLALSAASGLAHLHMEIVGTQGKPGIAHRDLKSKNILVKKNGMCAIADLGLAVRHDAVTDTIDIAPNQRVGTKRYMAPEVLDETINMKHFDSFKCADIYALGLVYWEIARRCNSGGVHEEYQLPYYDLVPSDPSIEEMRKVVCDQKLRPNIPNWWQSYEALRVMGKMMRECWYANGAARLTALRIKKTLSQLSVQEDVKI
# [8] = target: Serine/threonine-protein kinase B-raf (Homo sapiens, UniProt P15056, V600E); assay: Binding affinity to human BRAF (S429 to E741 residues) V600E mutant expressed in mammalian expression system by KINOMEscan assay
# Sequence of Serine/threonine-protein kinase B-raf (P15056 2-766 V600E limits assumed): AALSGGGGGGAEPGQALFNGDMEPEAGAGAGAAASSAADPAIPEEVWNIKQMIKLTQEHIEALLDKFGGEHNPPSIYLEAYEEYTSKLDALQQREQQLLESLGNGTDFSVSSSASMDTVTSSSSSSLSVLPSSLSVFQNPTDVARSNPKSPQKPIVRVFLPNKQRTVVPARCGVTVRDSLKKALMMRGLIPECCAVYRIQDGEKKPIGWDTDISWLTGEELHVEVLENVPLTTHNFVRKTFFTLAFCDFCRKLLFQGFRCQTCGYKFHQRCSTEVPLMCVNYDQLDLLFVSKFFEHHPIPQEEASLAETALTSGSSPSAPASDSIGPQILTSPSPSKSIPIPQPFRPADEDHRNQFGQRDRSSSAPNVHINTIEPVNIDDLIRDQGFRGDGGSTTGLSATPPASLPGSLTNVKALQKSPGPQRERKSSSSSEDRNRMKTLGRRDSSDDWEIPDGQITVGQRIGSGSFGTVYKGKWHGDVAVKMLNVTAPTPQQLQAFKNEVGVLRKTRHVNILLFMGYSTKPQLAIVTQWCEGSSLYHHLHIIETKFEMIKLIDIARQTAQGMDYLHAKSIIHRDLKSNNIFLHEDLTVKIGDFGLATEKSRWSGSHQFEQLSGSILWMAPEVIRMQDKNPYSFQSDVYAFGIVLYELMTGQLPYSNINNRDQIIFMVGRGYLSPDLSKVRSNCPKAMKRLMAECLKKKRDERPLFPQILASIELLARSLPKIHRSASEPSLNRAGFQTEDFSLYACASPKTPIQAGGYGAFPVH
# SW-620 [9] = assay: Induction of apoptosis in human SW620 cells assessed as late apoptotic cells at 75 uM after 48 hrs by Annexin-V-FITC/propidium iodide staining based flow cytometry (reference value: 1.2%); format: functional
# [10] = target: Mitogen-activated protein kinase 9 (Homo sapiens, UniProt P45984); assay: Binding affinity to full length human JNK2 (M1 to Q382 residues) expressed in mammalian expression system by KINOMEscan assay
# Sequence of Mitogen-activated protein kinase 9 (P45984 whole entry, the tested form may be a part): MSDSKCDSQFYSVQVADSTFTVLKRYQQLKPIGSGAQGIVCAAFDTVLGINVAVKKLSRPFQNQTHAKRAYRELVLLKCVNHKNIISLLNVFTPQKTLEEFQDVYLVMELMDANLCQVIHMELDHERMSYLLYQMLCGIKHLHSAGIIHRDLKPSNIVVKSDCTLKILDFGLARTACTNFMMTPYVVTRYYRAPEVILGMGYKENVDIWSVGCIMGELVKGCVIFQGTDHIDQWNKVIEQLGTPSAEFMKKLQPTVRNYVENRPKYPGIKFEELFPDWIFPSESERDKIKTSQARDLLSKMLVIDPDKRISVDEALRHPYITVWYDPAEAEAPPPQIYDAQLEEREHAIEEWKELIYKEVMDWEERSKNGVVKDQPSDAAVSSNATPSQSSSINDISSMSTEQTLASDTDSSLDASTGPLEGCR
# [11] = target: Cyclin-dependent kinase 19 (Homo sapiens, UniProt Q9BWU1); assay: Inhibition of human CDK11 (M1 to N360 residues) expressed in bacterial expression system assessed as residual activity at 5 uM by KINOMEscan assay relative to control
# HT-29 [12] = assay: Down regulation of CDK1 expression in human HT-29 cells after 48 hrs by Western blot analysis; format: functional, cell-based
# Outline: (§1)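 HT29 or SW620 cells were treated at 0, 25, 50 and 75 μM for 48 h and lysed in RIPA with protease and phosphatase inhibitors. Protein was quantified by BCA. 50 μg lysate was run on 8–15% SDS-PAGE and transferred to PVDF. Blocking was 5% BSA/TBST for 2 h; primary antibodies were applied overnight at 4 °C, then HRP secondary 1 h at room temperature.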
# [13] = system: Mast/stem cell growth factor receptor Kit (Homo sapiens), P10721 [V559D,T670I]; assay: Inhibition of human KIT (I571 to D952 residues) V559D/T670I double mutant expressed in bacterial expression system assessed as residual activity at 5 uM by KINOMEscan assay relative to control
# [14] = target: Serine/threonine-protein kinase PLK1 (Homo sapiens, UniProt P53350); assay: Inhibition of human PLK1 (A33 to F325 residues) expressed in mammalian expression system assessed as residual activity at 5 uM by KINOMEscan assay relative to control
# [15] = target: Atypical kinase COQ8A, mitochondrial (Homo sapiens, UniProt Q8NI60); assay: Inhibition of […] human ADCK3 (M280 to Q647 residues) expressed in bacterial expression system assessed as residual activity at 5 uM by KINOMEscan assay relative to control
# Sequence of Atypical kinase COQ8A, mitochondrial (Q8NI60 163-647 limits assumed): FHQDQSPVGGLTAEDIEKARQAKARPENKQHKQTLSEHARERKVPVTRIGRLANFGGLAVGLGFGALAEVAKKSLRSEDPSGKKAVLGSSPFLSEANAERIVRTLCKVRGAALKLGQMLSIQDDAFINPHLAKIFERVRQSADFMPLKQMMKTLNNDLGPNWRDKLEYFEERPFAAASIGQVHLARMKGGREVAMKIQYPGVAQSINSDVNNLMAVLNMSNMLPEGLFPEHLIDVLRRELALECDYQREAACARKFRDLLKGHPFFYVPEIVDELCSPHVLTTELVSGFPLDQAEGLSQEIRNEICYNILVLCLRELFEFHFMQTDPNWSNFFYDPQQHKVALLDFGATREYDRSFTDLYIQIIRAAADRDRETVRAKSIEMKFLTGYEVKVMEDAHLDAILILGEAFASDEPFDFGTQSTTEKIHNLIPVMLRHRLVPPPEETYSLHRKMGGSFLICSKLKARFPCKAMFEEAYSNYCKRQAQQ
# SW-620 [16] = assay: Cell cycle arrest in human SW620 cells assessed as accumulation at G1-phase at 25 uM after 48 hrs by propidium iodide staining based flow cytometry (reference value: 40.56%); format: functional
# HT-29 [17] = assay: Induction of apoptosis in human HT-29 cells assessed as necrotic cells at 25 uM after 48 hrs by Annexin-V-FITC/propidium iodide staining based flow cytometry (reference value: 1.6%); format: functional
# [18] = target: Receptor tyrosine-protein kinase erbB-2 (Homo sapiens, UniProt P04626); assay: Binding affinity to human ERBB2 (K646 to V1225 residues) expressed in mammalian expression system by KINOMEscan assay
# [19] = target: Mitogen-activated protein kinase 14 (Homo sapiens, UniProt Q16539); assay: Binding affinity to full length human p38alpha (M1 to S360 residues) expressed in bacterial expression system by KINOMEscan assay
# Sequence of Mitogen-activated protein kinase 14 (Q16539 whole entry, the tested form may be a part): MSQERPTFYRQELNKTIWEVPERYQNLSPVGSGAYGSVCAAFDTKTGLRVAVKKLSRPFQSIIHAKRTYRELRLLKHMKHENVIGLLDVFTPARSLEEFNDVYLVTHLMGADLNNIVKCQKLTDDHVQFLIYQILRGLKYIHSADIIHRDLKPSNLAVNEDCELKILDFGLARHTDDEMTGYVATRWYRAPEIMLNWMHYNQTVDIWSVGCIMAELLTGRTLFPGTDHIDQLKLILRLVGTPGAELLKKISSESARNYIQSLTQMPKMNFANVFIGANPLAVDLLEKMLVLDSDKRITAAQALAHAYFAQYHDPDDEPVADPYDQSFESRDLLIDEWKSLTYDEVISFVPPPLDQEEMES
# SW-620 [20] = assay: Growth inhibition of human SW620 cells by MTT assay; format: functional
# Outline: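 MTT viability assay: 3×10³ cells/well were pre-incubated for 24 h, then exposed to 0, 12.5, 25, 50, 100 or 200 μM for 12, 24, 48 or 72 h. MTT was added at 0.5 mg/mL final for 4 h, formazan dissolved in DMSO, and absorbance read at 570 nm. GI₅₀ was taken from growth-inhibition curves; mean ± SD of three independent experiments, each in sextuplicate.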
# HT-29 [21] = assay: Induction of apoptosis in human HT-29 cells assessed as reduction in MCL1 expression after 48 hrs by Western blot analysis; format: functional, cell-based; outline: as §1
# [22] = target: Epidermal growth factor receptor (Homo sapiens, UniProt P00533); assay: Binding affinity to partial length human EGFR (R669 to V1011 residues) expressed in bacterial expression system by KINOMEscan assay
# SW-620 [23] = assay: Cell cycle arrest in human SW620 cells assessed as accumulation at S-phase at 50 uM after 48 hrs by propidium iodide staining based flow cytometry (reference value: 43.72%); format: functional
# [24] = target: Receptor-type tyrosine-protein kinase FLT3 (Homo sapiens, UniProt P36888); assay: Binding affinity to human FLT3 (V592 to Y969 residues) expressed in bacterial expression system by KINOMEscan assay
# Sequence of Receptor-type tyrosine-protein kinase FLT3 (P36888 whole entry, the tested form may be a part): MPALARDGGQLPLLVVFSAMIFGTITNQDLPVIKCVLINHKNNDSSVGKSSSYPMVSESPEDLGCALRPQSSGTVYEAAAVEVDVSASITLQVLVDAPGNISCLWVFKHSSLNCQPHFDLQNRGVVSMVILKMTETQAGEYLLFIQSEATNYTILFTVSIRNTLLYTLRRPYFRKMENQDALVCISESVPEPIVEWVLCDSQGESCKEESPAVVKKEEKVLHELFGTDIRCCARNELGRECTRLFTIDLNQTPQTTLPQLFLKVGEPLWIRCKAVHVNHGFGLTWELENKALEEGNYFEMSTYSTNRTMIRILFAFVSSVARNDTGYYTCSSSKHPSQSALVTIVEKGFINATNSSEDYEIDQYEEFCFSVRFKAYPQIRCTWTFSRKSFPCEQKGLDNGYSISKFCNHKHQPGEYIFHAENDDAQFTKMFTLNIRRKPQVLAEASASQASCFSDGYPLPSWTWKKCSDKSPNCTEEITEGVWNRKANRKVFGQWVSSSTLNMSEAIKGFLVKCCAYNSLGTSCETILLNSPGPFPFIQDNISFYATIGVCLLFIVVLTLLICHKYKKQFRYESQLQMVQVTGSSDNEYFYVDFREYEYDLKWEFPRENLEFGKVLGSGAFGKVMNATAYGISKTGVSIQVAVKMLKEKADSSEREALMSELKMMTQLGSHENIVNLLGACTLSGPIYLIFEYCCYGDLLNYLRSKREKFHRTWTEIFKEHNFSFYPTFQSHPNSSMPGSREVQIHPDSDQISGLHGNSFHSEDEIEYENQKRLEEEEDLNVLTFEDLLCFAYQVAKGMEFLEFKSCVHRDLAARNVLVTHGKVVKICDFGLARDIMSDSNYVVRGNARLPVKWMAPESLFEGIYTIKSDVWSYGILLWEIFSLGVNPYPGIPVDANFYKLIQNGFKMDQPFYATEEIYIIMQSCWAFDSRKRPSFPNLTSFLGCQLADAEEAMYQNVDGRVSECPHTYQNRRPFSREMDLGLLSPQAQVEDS
# [25] = target: RAC-beta serine/threonine-protein kinase (Homo sapiens, UniProt P31751); assay: Binding affinity to human AKT2 expressed in bacterial expression system by KINOMEscan assay
# [26] = target: Serine/threonine-protein kinase RIO2 (Homo sapiens, UniProt Q9BVS4); assay: Inhibition of human RIOK2 (M1 to D313 residues) expressed in mammalian expression system assessed as residual activity at 5 uM by KINOMEscan assay relative to control
# SW-620 [27] = assay: Induction of apoptosis in human SW620 cells assessed as reduction in MCL1 expression after 48 hrs by Western blot analysis; format: functional, cell-based
# HT-29 [28] = assay: Induction of apoptosis in human HT-29 cells assessed as necrotic cells at 50 uM after 48 hrs by Annexin-V-FITC/propidium iodide staining based flow cytometry (reference value: 1.6%); format: functional
structure (smiles),measurement,setting,value
CC(C)CN(C(=O)c1cccnc1)c1c2ccccc2c(=O)n2c1[nH]c1ccccc12,Kd,[1],≥ 5 µM
same,Kd,[2],≥ 5 µM
same,Activity,[3],63%
same,Kd,[4],≥ 5 µM
same,Activity,HT-29 [5],1.7%
same,Activity,[6],100%
same,Activity,[7],92%
same,Kd,[8],≥ 5 µM
same,Activity,SW-620 [9],19.6%
same,Kd,[10],≥ 5 µM
same,Activity,[11],77%
same,Activity,HT-29 [12],Dose-dependent effect
same,Activity,[13],98%
same,Activity,[14],100%
same,Activity,[15],100%
same,Activity,SW-620 [16],39.26%
same,Activity,HT-29 [17],2.7%
same,Kd,[18],≥ 5 µM
same,Kd,[19],≥ 5 µM
same,GI50,SW-620 [20],23.8 µM
same,Activity,HT-29 [21],Dose-dependent effect
same,Kd,[22],≥ 5 µM
same,Activity,SW-620 [23],32.39%
same,Kd,[24],≥ 5 µM
same,Kd,[25],≥ 5 µM
same,Activity,[26],87%
same,Activity,SW-620 [27],Dose-dependent effect
same,Activity,HT-29 [28],4.4%
